This note sets out measurements from ChEMBL document CHEMBL4831540, “Discovery of Aficamten (CK-274), a Next-Generation Cardiac Myosin Inhibitor for the Treatment of Hypertrophic Cardiomyopathy” (J Med Chem, 2021).

A short description of data set [1]: Inhibition of full-length myosin ATPase activity in bovine cardiac myofibrils. Format: subcellular, Bos taurus, Heart. Summed up: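 Bovine cardiac myofibril ATPase assay run at a calcium level giving 75% of maximal activity.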
Data set [2] is described as follows: Metabolic stability in rat liver microsomes assessed as intrinsic clearance measured upto 90mins by HPLC/MS/MS analysis. Format: ADME, Microsome. The note with it: read-out: CLH. On the technique in general: Microsomes from liver hold many membrane-bound enzymes, among them those of drug oxidation.
A short description of data set [3]: Metabolic stability in human liver microsomes assessed as intrinsic clearance measured upto 90mins by HPLC/MS/MS analysis. The data set is classed as ADME, Microsome. The note with it: read-out: CLH.
Data set [4] in a line: Plasma protein binding in rat plasma assessed as unbound concentration at 5 uM incubated for 6 hrs by HPLC analysis. The data set is classed as ADME, cell-free.
A short description of data set [5]: Plasma protein binding in rat assessed as unbound fraction. Format: ADME, cell-free.
Data set [6] in a line: Clearance in Sprague-Dawley rat at 1 mg/kg. Format: ADME, organism-based. The note with it: in vivo. Summed up: (§1)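 Rat PK with iv and po administration at 1 mg/kg. Clearance and half-life came from the iv arm, and bioavailability from the iv/po comparison.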
A short description of data set [7]: Half life in Sprague-Dawley rat at 1 mg/kg. The data set is classed as ADME, organism-based. To be noted: in vivo. Summed up: as §1
A short description of data set [8]: Oral bioavailability in Sprague-Dawley rat at 2 mg/kg. The data set is classed as ADME, organism-based. The note with it: in vivo. Summed up:
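Multi-species PK study in male animals, n = 3 per group (dog IV arm n = 2). Iv and oral dosing with plasma concentration–time profiles yielding Cmax, tmax, AUC0–t, CL, Vss, t1/2 and F.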

The nature of data set [9]: Clearance in Sprague-Dawley rat at 1 mg/kg. To be noted: in vivo.
The subject of data set [10] is Rattus norvegicus. In words: Anti-hypertrophic cardiomyopathy in Sprague-Dawley rat assessed as reduction in fractional shortening at 4 mg/kg, po measured upto 24 hrs by echocardiography relative to control. To be noted: time hrs <=24. Further details: scale not given: the % may be the effect or the level left. Format: functional. Summed up:
(§2)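 Normal Sprague–Dawley rats were given single oral doses of 0.5–4 mg/kg. Left ventricular dimensions and fractional shortening were measured by echocardiography at selected time points over 24 h, relative to vehicle treatment.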

Data set [11] has as its system Rattus norvegicus. In words: Anti-hypertrophic cardiomyopathy in po dosed Sprague-Dawley rat assessed as reduction in fractional shortening measured upto 24 hrs by echocardiography. Format: functional, organism-based. Summed up:
as §2

A short description of data set [12]: Ratio of IC50 to IC10 for anti-hypertrophic cardiomyopathy in po dosed Sprague-Dawley rat assessed as reduction in fractional shortening measured upto 24 hrs by echocardiography. Format: functional. The note with it: time hrs <=24. Summed up:
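Sprague–Dawley rats received single oral doses from 0.5 to 4 mg/kg. LV dimensions and fractional shortening were read by echocardiography at set times over 24 h, with blood drawn at each reading for compound level. Concentrations giving 50% and 10% FS reduction were derived, and their IC50/IC10 ratio was calculated.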

The next data set deals with CYP3A4 (Homo sapiens, UniProt P08684). The data set can be described thus: Induction of CYP3A4 in human hepatocytes assessed as mRNA expression incubated for 3 days by RT-RTPCR analysis. Format: ADME, cell-based, Hepatocyte. Summed up:
(§3)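 Cryopreserved plateable human primary hepatocytes from three separate donors were tested at concentrations up to 50 μM. The end point was CYP mRNA level, with induction judged against predetermined cutoff values (2-fold).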

A further data set deals with T1, Cytochrome P450 2B6 (Homo sapiens, UniProt P20813).
T1 sequence (P20813 whole entry): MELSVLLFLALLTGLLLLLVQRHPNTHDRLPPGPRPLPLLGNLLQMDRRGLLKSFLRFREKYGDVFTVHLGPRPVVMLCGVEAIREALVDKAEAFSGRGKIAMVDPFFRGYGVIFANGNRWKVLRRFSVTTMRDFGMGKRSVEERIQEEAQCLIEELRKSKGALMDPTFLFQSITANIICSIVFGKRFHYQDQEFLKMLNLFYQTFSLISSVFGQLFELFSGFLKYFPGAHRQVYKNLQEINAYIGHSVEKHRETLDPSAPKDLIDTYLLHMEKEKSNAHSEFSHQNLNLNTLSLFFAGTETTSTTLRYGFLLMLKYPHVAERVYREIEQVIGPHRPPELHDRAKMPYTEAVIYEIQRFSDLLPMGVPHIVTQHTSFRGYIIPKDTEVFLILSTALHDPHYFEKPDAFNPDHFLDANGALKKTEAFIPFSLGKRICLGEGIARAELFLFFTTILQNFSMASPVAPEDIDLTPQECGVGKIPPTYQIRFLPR
The data set can be described thus: Induction of CYP2B6 in human hepatocytes assessed as mRNA expression incubated for 3 days by RT-RTPCR analysis. Format: ADME, cell-based. To be noted: hepatocyte. Summed up:
as §3

A short description of data set [13]: Half life in human. The data set is classed as ADME.
Data set [14] is described as follows: Bioavailability in Sprague-Dawley rat at 2 to 6 mg/kg, po and 1 mg/kg, iv. To be noted: in vivo.

Sequence of CYP3A4 (P08684 whole entry): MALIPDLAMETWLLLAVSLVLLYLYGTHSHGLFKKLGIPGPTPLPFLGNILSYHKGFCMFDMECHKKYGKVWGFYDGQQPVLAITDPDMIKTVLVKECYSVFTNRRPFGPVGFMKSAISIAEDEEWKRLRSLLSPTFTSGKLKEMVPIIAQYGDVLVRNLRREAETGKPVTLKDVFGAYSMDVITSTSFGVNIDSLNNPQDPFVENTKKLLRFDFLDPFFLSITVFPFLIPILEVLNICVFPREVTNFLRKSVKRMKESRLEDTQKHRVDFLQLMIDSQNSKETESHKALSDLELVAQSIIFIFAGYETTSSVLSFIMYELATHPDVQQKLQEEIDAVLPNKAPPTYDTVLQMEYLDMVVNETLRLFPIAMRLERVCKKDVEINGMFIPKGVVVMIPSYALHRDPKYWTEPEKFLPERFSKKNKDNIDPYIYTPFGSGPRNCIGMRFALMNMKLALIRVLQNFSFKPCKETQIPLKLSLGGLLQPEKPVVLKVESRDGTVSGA

The IC50 is the point on the concentration scale where inhibition reaches its midpoint. The term fraction unbound denotes the share of the substance not bound to proteins or other matrix. What is called clearance is the rate of elimination divided by the concentration. By half-life is commonly meant the time in which the quantity being followed falls by half. By bioavailability is commonly meant dose-corrected exposure relative to a reference, in per cent. The compound `Cn1nnc(C(=O)N[C@@H]2CCc3cc(-c4noc(C5CC5)n4)ccc32)n1` came in with an IC50 in [1] of 1000 nM. The CLint scaled was less than 21 mL/min/kg in [2] and less than 11 mL/min/kg in data set [3]. Moreover, the fraction unbound at 6 h, 5 µM in data set [4] amounted to 0.12. Moreover, the free fraction (fraction unbound) in data set [5] came to 0.077. The clearance in data set [6] and in [9] was 5 mL/min/kg throughout. This compound had a half-life in data set [7] of 17.8 h. Also, the bioavailability in data set [8] came out at 100%.

Usually IC10 stands for the point of the concentration-response curve where the effect stands at 10%. A word on the EC50: it is the concentration at which the effect is half-maximal. Regarding `CC(C)n1c(=O)cc(N[C@@H](C)c2ccccc2)[nH]c1=O` [MAVACAMTEN], the Activity with Rattus norvegicus [10] is on record as 80%. Besides, the concentration for an effect of 10% (IC10) in the data set with Rattus norvegicus [11] (Rattus norvegicus, Sprague-Dawley, 24 h) was found to be 600 nM. For the same compound, the IC50 with Rattus norvegicus [11] (time hrs <=24) came out at 1700 nM. Also, the Ratio in [12] is given as 2.8. On CYP3A4, the EC50 at 3 days worked out at 2200 nM. Further, on Cytochrome P450 2B6, the EC50 was determined as 5100 nM. This compound also gave a half-life in data set [13] of 216 h.

Turning to `CCc1nc(-c2ccc3c(c2)CC[C@H]3NC(=O)c2nnn(C)n2)no1`, in data set [1], the IC50 was determined as 900 nM. In addition, the figures for the CLint scaled in data set [2] and in data set [3] were less than 21 mL/min/kg and less than 11 mL/min/kg, respectively. Moreover, the free fraction (fraction unbound) at 6 h, 5 µM in data set [4] was 0.29. Also, the fraction unbound in data set [5] stood at 0.11. Besides, the clearance in [6] and in data set [9] was 20 mL/min/kg throughout. The compound further showed a half-life in data set [7] of 6.3 h. In addition, in data set [14], the bioavailability was found to be 53%.
